Key:
H358 cells = assay: Anti-proliferation in H358 NSCLC cells; assay type: cell-based; details: 72 h, in words
Procedure, shortened: (§1)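 Cells seeded at 2000 cells/well and left 48 h before drug addition at varying doses. After 72 h incubation, viability was read by CellTiter-Glo luminescence. Growth-inhibition IC50 values were calculated from dose-response curves.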

KRAS^G12D Ba/F3 cells = assay: Anti-proliferation in KRAS^G12D Ba/F3 cells; assay type: cell-based; details: 2 vs 8, 25 vs 26
[1] = test system: synovial fibroblasts from an RA patient (RA2159); assay: Cytokine secretion by activated RA synovial fibroblasts; assay type: cell-based, human; details: TNFα, IL-1α or Poly(I:C) activation
Procedure, shortened: (§2)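 Primary human RA synovial fibroblasts (lot RA2159) were seeded at 1000 cells/well, grown ~24 h, then starved overnight and ~4 h in 0.1% BSA. Pooled supernatants (duplicates) were diluted 1:3 for 48-analyte Luminex measurement and iMLR modeling.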

[2] = test system: synovial fibroblasts from an RA patient (RA2159); assay: FGF-basic secretion by TNFα-activated RA synovial fibroblasts; assay type: cell-based, human; details: TNFα-activated SF
Procedure, shortened: as §2

H23 cells = assay: Anti-proliferation in H23 NSCLC cells; assay type: cell-based; details: 72 h, in words
Procedure, shortened: as §1

TAK1 = target: T1, TAK1 (Homo sapiens, UniProt O43318); assay: Competitive pulldown of TAK1 with biotinylated probe 27 in H358 and H23 cells; assay type: cell-based; details: 6 h, washout, lysate + 1 μM 27; for blocking of labeling of TAK1 by 27: 10 μM compound; for effect on labeling of TAK1 by 27: 1 or 10 μM compound; for labeling of TAK1 by 27 after pre-treatment of cells: 1 μM compound
T1 sequence (O43318 1-606): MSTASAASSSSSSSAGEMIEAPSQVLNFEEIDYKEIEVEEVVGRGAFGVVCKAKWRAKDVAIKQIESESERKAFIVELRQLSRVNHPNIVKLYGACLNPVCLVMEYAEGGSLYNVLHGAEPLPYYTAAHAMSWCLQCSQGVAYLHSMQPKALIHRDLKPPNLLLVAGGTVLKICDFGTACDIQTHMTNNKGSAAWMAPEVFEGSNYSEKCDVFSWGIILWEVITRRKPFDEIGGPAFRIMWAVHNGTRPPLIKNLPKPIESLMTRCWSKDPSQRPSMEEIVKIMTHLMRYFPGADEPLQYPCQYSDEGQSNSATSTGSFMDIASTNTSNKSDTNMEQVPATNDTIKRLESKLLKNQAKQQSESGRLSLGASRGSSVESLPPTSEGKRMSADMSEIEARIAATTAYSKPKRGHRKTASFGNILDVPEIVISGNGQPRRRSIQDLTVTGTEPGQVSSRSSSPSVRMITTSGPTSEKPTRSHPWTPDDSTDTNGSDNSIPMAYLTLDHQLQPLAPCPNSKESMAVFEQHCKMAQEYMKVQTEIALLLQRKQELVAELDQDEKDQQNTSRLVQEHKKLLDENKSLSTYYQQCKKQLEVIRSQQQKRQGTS
Procedure, shortened: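 H358 and H23 NSCLC cells (KRAS G12C) were exposed to test compound at 1 or 10 μM for 6 h. Drug medium was removed, and cells were rinsed twice with cold PBS and lysed in MPER buffer. Lysates were incubated overnight at 4 °C with 1 μM biotinylated probe and pulled down on streptavidin beads. Recovered TAK1 was detected by immunoblotting.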

SW156 = assay: Anti-proliferation in SW156 renal cell carcinoma cells; assay type: cell-based; details: read-out: Cellular IC50s Kidney SW156
URMC6 = assay: Anti-proliferation in URMC6 renal cell carcinoma cells; assay type: cell-based; details: read-out: Cellular IC50s Kidney URMC6
PANC-1 = assay: Anti-proliferation in PANC-1 pancreatic cancer cells; assay type: cell-based; details: Homo sapiens, PANC-1, read-out: Cellular IC50s Pancreas PANC-1
panel of 456 kinases = assay: KinomeScan ATP-site competition binding panel; details: 1 and 10 μM
[3] = test system: synovial fibroblasts from an RA patient (RA2159); details: TNFα but not IL-1α or Poly(I:C) ref 24; cited from earlier work
[4] = test system: SW620, SK-CO-1, PANC-1, AsPc-1, SW156, URMC6; assay: Anti-proliferation across six colon, pancreas and kidney cancer lines; assay type: cell-based; details: read-out: IC50 values against all lines except PANC-1
ZAP70 = target: T2, ZAP70 (Homo sapiens, UniProt P43403); assay: KiNativ live-cell profiling in SK-CO-1 cells; assay type: binding; details: read-out: Inhibition (%) ZAP70
T2 sequence (P43403 1-619): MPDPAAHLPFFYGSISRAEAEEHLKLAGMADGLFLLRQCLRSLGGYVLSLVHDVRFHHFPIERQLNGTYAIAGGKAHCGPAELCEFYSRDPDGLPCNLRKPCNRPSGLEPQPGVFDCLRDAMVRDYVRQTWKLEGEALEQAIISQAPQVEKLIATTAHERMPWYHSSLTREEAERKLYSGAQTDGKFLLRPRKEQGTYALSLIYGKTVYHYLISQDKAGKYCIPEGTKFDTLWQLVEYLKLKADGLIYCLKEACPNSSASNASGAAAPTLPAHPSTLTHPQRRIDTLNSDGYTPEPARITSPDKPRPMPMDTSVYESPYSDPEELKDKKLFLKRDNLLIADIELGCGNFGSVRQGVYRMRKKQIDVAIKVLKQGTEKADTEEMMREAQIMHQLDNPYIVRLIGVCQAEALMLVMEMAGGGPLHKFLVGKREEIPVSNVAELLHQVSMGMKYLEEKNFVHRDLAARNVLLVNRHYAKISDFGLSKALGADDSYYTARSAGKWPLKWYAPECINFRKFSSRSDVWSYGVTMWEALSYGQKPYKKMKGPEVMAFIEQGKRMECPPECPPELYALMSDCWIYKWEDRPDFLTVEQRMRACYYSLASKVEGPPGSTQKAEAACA

MAP2K6 = target: T3, MAP2K6 (Homo sapiens, UniProt P52564); assay: KiNativ live-cell profiling in SK-CO-1 cells; assay type: binding; details: read-out: Inhibition (%) MAP2K6
T3 sequence (P52564 1-334): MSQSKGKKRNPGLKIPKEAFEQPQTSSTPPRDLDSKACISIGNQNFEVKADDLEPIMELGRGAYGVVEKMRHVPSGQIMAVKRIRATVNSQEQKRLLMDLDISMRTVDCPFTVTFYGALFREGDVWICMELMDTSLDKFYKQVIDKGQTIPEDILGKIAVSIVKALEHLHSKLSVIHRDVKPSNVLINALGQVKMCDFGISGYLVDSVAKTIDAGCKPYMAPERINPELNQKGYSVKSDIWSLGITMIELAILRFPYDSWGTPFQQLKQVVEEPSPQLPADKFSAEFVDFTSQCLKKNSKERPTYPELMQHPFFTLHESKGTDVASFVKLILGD

Compound	anti-proliferative effect, H358 (H358 cells)	normalization of induced cytokine secretion ([1]; 3 μM)	anti-proliferative effect, H23 (H23 cells)	blocking of labeling of TAK1 by 27 (TAK1)	effect on labeling of TAK1 by 27 (TAK1)	also measured
C=CC(=O)Nc1ccccc1Oc1nc(Nc2ccc(N3CCN(C)CC3)cc2)ncc1Cl [Compound 2]	potent against both lines at very low concentrations	normalized cytokine secretion	potent against both lines at very low concentrations	only partially blocked labeling of TAK1		fold more potent than non-covalent counterpart against KRAS^G12D Ba/F3 cells (KRAS^G12D Ba/F3 cells): approximately 6 fold; potentiation of FGF-basic secretion induced by TNFα [2]: potentiated FGF-basic secretion
C=CC(=O)Oc1ccccc1Nc1nc(Nc2cccc(N3CCOCC3)c2)ncc1Cl [Compound 20]				only partially blocked labeling of TAK1		
CCC(=O)Nc1ccccc1Oc1nc(Nc2ccc(N3CCN(C)CC3)cc2)ncc1Cl [Compound 8]		virtually inactive			did not have a measurable effect	
Cn1cnc2c(F)c(Nc3ccc(Br)cc3Cl)c(C(=O)NOCCO)cc21 [AZD]						IC50 (SW156): > 100 µM; IC50 (URMC6): > 100 µM; IC50 (PANC-1): > 100 µM
COc1cc(O)c2c(c1)/C=C/C[C@H](O)[C@H](O)C(=O)/C=C\C[C@H](C)OC2=O [Compound 5Z7, 5Z-7-oxozeaenol, reference compound]						normalization of induced cytokine secretion ([1]; 0.6 μM): fully normalizing induced cytokine secretion; KinomeScan inhibition score (panel of 456 kinases): strong inhibition score against many kinases other than TAK1; labeling of TAK1 by 27 after pre-treatment of cells (TAK1): did not label TAK1; secretion of FGF-basic in SF activated by TNFα [3]: elevated secretion of fibroblast growth factor-basic
C=CC(=O)Nc1ccccc1Oc1nc(Nc2cnn(C(F)F)c2)ncc1Cl [Compound 23]				only partially blocked labeling of TAK1		
CCN1CCN(Cc2ccc(NC(=O)c3ccc(C)c(Oc4ccnc5[nH]ccc45)c3)cc2C(F)(F)F)CC1 [NG25, reference compound]	insufficient to block proliferation at concentrations lower than 5 μM	normalized cytokine secretion	insufficient to block proliferation at concentrations lower than 5 μM		inhibited TAK1 in an irreversible manner	
C=CC(=O)Nc1ccccc1Nc1nc(Nc2ccc(N3CCN(C)CC3)cc2)ncc1Cl [Compound 5]	potent against both lines at very low concentrations		potent against both lines at very low concentrations			IC50 [4]: 0.029 to 0.083 µM; normalization of induced cytokine secretion ([1]; 0.6 μM): fully normalizing induced cytokine secretion; inhibition at 1 µM (ZAP70): -26.6%; potentiation of FGF-basic secretion induced by TNFα [2]: potentiated FGF-basic secretion; inhibition at 1 µM (MAP2K6): -43.1%; labeling of TAK1 by 27 after pre-treatment of cells (TAK1): did not label TAK1
CCC(=O)Nc1ccccc1Oc1nc(Nc2cnn(CCOC)c2)ncc1Cl [Compound 26]		virtually inactive			did not have a measurable effect	IC50 (SW156): > 100 µM; IC50 (PANC-1): > 100 µM
CN1CCN(c2ccc(Nc3ncc(Cl)c(Nc4ccccc4NC(=O)CCl)n3)cc2)CC1 [Compound 10]	potent against both lines at very low concentrations		potent against both lines at very low concentrations	only partially blocked labeling of TAK1		
CC(C)Nc1cc(-c2c[nH]c(C(=O)N[C@H](CO)c3cccc(Cl)c3)c2)c(Cl)cn1 [BVD]						IC50 (URMC6): > 100 µM; IC50 (PANC-1): > 100 µM
CCC(=O)Nc1ccccc1Nc1nc(Nc2ccc(N3CCN(C)CC3)cc2)ncc1Cl [Compound 9]					did not have a measurable effect	
